Source: ChEMBL document CHEMBL4673214, “Synthesis and antibacterial bioactivities of cationic deacetyl linezolid amphiphiles” (Eur J Med Chem, 2018)

Experiments:
Klebsiella pneumoniae [1] = test: Antibacterial activity against carbapenem-resistant Klebsiella pneumoniae clinical isolate 4 assessed as reduction in bacterial growth incubated for 16 to 20 hrs by CLSI-based broth microdilution method; format: functional; conditions: time 16-20 hrs
In short: (§1)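 Clinical isolates tested by broth microdilution in cation-adjusted Mueller-Hinton broth. Cultures grown 4-6 h (~10^8 CFU/mL) were diluted to ~10^6 CFU/mL and mixed 1:1 with compound serial dilutions made from 256 down to 0.5 µg/mL (pre-mixing). Plates held at 37 °C for 16-20 h, then read for growth. Each concentration run in duplicate, whole experiment at least twice.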

Klebsiella pneumoniae [2] = test: Antibacterial activity against carbapenem-resistant Klebsiella pneumoniae clinical isolate 10 assessed as reduction in bacterial growth incubated for 16 to 20 hrs by CLSI-based broth microdilution method; format: functional; conditions: time 16-20 hrs; in short: as §1
Klebsiella pneumoniae [3] = test: Antibacterial activity against carbapenem-resistant Klebsiella pneumoniae clinical isolate 3 assessed as reduction in bacterial growth incubated for 16 to 20 hrs by CLSI-based broth microdilution method; format: functional; conditions: time 16-20 hrs; in short: as §1
Staphylococcus aureus [4] = test: Antibacterial activity against methicillin-resistant Staphylococcus aureus clinical isolate 4 assessed as reduction in bacterial growth incubated for 16 to 20 hrs by CLSI-based broth microdilution method; format: functional; conditions: time 16-20 hrs; in short: as §1
Staphylococcus aureus [5] = test: Antibacterial activity against methicillin-resistant Staphylococcus aureus clinical isolate 8 assessed as reduction in bacterial growth incubated for 16 to 20 hrs by CLSI-based broth microdilution method; format: functional; conditions: time 16-20 hrs; in short: as §1
Enterobacteriaceae [6] = test: Antibacterial activity against NDM1 producing carbapenem-resistant Enterobacteriaceae clinical isolate 6 assessed as reduction in bacterial growth incubated for 16 to 20 hrs by CLSI-based broth microdilution method; format: functional; conditions: time 16-20 hrs; in short: as §1
Staphylococcus aureus [7] = test: Antibacterial activity against Staphylococcus aureus ATCC 29213 assessed as reduction in bacterial growth incubated for 16 to 20 hrs by CLSI-based broth microdilution method; format: functional; conditions: time 16-20 hrs
In short: (§2)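 Broth microdilution following CLSI, in cation-adjusted Mueller-Hinton broth. Inoculum from a 4-6 h culture (~10^8 CFU/mL), diluted to ~10^6 CFU/mL. Water stocks were serially diluted in MHB (256 to 0.5 µg/mL) and mixed 1:1 with the inoculum. Plates ran 16-20 h at 37 °C. MIC was read visually. Each concentration was tested in duplicate, and the experiment was repeated at least twice.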

Klebsiella pneumoniae [8] = test: Antibacterial activity against carbapenem-resistant Klebsiella pneumoniae clinical isolate 1 assessed as reduction in bacterial growth incubated for 16 to 20 hrs by CLSI-based broth microdilution method; format: functional; conditions: time 16-20 hrs; in short: as §1
Escherichia coli = test: Antibacterial activity against Escherichia coli ATCC 25922 assessed as reduction in bacterial growth incubated 16 to 20 hrs by CLSI-based broth microdilution method; format: functional; conditions: time 16-20 hrs; in short: as §2
Staphylococcus aureus [9] = test: Antibacterial activity against methicillin-resistant Staphylococcus aureus clinical isolate 7 assessed as reduction in bacterial growth incubated for 16 to 20 hrs by CLSI-based broth microdilution method; format: functional; conditions: time 16-20 hrs; in short: as §1
Klebsiella pneumoniae [10] = test: Antibacterial activity against carbapenem-resistant Klebsiella pneumoniae clinical isolate 6 assessed as reduction in bacterial growth incubated for 16 to 20 hrs by CLSI-based broth microdilution method; format: functional; conditions: time 16-20 hrs; in short: as §1
Klebsiella pneumoniae [11] = test: Antibacterial activity against carbapenem-resistant Klebsiella pneumoniae clinical isolate 7 assessed as reduction in bacterial growth incubated for 16 to 20 hrs by CLSI-based broth microdilution method; format: functional; conditions: time 16-20 hrs; in short: as §1
Klebsiella pneumoniae [12] = test: Antibacterial activity against carbapenem-resistant Klebsiella pneumoniae clinical isolate 2 assessed as reduction in bacterial growth incubated for 16 to 20 hrs by CLSI-based broth microdilution method; format: functional; conditions: time 16-20 hrs; in short: as §1
Enterobacteriaceae [13] = test: Antibacterial activity against NDM1 producing carbapenem-resistant Enterobacteriaceae clinical isolate 4 assessed as reduction in bacterial growth incubated for 16 to 20 hrs by CLSI-based broth microdilution method; format: functional; conditions: time 16-20 hrs; in short: as §1
Enterobacteriaceae [14] = test: Antibacterial activity against NDM1 producing carbapenem-resistant Enterobacteriaceae clinical isolate 9 assessed as reduction in bacterial growth incubated for 16 to 20 hrs by CLSI-based broth microdilution method; format: functional; conditions: time 16-20 hrs; in short: as §1
Staphylococcus aureus [15] = test: Antibacterial activity against methicillin-resistant Staphylococcus aureus clinical isolate 2 assessed as reduction in bacterial growth incubated for 16 to 20 hrs by CLSI-based broth microdilution method; format: functional; conditions: time 16-20 hrs; in short: as §1
Salmonella enterica = test: Antibacterial activity against Salmonella enterica ATCC 8387 assessed as reduction in bacterial growth incubated for 16 to 20 hrs by CLSI-based broth microdilution method; format: functional; conditions: time 16-20 hrs; in short: as §2
Enterococcus faecalis = test: Antibacterial activity against Enterococcus faecalis ATCC 29212 assessed as reduction in bacterial growth incubated 16 to 20 hrs by CLSI-based broth microdilution method; format: functional; conditions: time 16-20 hrs; in short: as §2
Enterobacteriaceae [16] = test: Antibacterial activity against NDM1 producing carbapenem-resistant Enterobacteriaceae clinical isolate 1 assessed as reduction in bacterial growth incubated for 16 to 20 hrs by CLSI-based broth microdilution method; format: functional; conditions: time 16-20 hrs; in short: as §1
Staphylococcus aureus [17] = test: Antibacterial activity against methicillin-resistant Staphylococcus aureus clinical isolate 6 assessed as reduction in bacterial growth incubated for 16 to 20 hrs by CLSI-based broth microdilution method; format: functional; conditions: time 16-20 hrs; in short: as §1
Enterobacteriaceae [18] = test: Antibacterial activity against NDM1 producing carbapenem-resistant Enterobacteriaceae clinical isolate 8 assessed as reduction in bacterial growth incubated for 16 to 20 hrs by CLSI-based broth microdilution method; format: functional; conditions: time 16-20 hrs; in short: as §1
Enterobacteriaceae [19] = test: Antibacterial activity against NDM1 producing carbapenem-resistant Enterobacteriaceae clinical isolate 3 assessed as reduction in bacterial growth incubated for 16 to 20 hrs by CLSI-based broth microdilution method; format: functional; conditions: time 16-20 hrs; in short: as §1
Klebsiella pneumoniae [20] = test: Antibacterial activity against carbapenem-resistant Klebsiella pneumoniae clinical isolate 5 assessed as reduction in bacterial growth incubated for 16 to 20 hrs by CLSI-based broth microdilution method; format: functional; conditions: time 16-20 hrs; in short: as §1
Klebsiella pneumoniae [21] = test: Antibacterial activity against carbapenem-resistant Klebsiella pneumoniae clinical isolate 8 assessed as reduction in bacterial growth incubated for 16 to 20 hrs by CLSI-based broth microdilution method; format: functional; conditions: time 16-20 hrs; in short: as §1
Staphylococcus aureus [22] = test: Antibacterial activity against methicillin-resistant Staphylococcus aureus clinical isolate 10 assessed as reduction in bacterial growth incubated for 16 to 20 hrs by CLSI-based broth microdilution method; format: functional; conditions: time 16-20 hrs; in short: as §1
Klebsiella pneumoniae [23] = test: Antibacterial activity against carbapenem-resistant Klebsiella pneumoniae clinical isolate 9 assessed as reduction in bacterial growth incubated for 16 to 20 hrs by CLSI-based broth microdilution method; format: functional; conditions: time 16-20 hrs; in short: as §1
Enterobacteriaceae [24] = test: Antibacterial activity against NDM1 producing carbapenem-resistant Enterobacteriaceae clinical isolate 2 assessed as reduction in bacterial growth incubated for 16 to 20 hrs by CLSI-based broth microdilution method; format: functional; conditions: time 16-20 hrs; in short: as §1
Staphylococcus aureus [25] = test: Antibacterial activity against methicillin-resistant Staphylococcus aureus clinical isolate 9 assessed as reduction in bacterial growth incubated for 16 to 20 hrs by CLSI-based broth microdilution method; format: functional; conditions: time 16-20 hrs; in short: as §1
Staphylococcus aureus [26] = test: Antibacterial activity against methicillin-resistant Staphylococcus aureus clinical isolate 3 assessed as reduction in bacterial growth incubated for 16 to 20 hrs by CLSI-based broth microdilution method; format: functional; conditions: time 16-20 hrs; in short: as §1
Enterobacteriaceae [27] = test: Antibacterial activity against NDM1 producing carbapenem-resistant Enterobacteriaceae clinical isolate 5 assessed as reduction in bacterial growth incubated for 16 to 20 hrs by CLSI-based broth microdilution method; format: functional; conditions: time 16-20 hrs; in short: as §1
Staphylococcus aureus [28] = test: Antibacterial activity against methicillin-resistant Staphylococcus aureus clinical isolate 5 assessed as reduction in bacterial growth incubated for 16 to 20 hrs by CLSI-based broth microdilution method; format: functional; conditions: time 16-20 hrs; in short: as §1
Staphylococcus aureus [29] = test: Antibacterial activity against methicillin-resistant Staphylococcus aureus clinical isolate 1 assessed as reduction in bacterial growth incubated for 16 to 20 hrs by CLSI-based broth microdilution method; format: functional; conditions: time 16-20 hrs; in short: as §1
[30] = Solubility of the compound in water at room temperature; format: physicochemical; conditions: buffer
Enterobacteriaceae [31] = test: Antibacterial activity against NDM1 producing carbapenem-resistant Enterobacteriaceae clinical isolate 10 assessed as reduction in bacterial growth incubated for 16 to 20 hrs by CLSI-based broth microdilution method; format: functional; conditions: time 16-20 hrs; in short: as §1
Enterobacteriaceae [32] = test: Antibacterial activity against NDM1 producing carbapenem-resistant Enterobacteriaceae clinical isolate 7 assessed as reduction in bacterial growth incubated for 16 to 20 hrs by CLSI-based broth microdilution method; format: functional; conditions: time 16-20 hrs; in short: as §1

| SMILES | MIC (Klebsiella pneumoniae [1]) [mg/L] | MIC (Klebsiella pneumoniae [2]) [mg/L] | MIC (Klebsiella pneumoniae [3]) [mg/L] | MIC (Staphylococcus aureus [4]) [mg/L] | MIC (Staphylococcus aureus [5]) [mg/L] | MIC (Enterobacteriaceae [6]) [mg/L] | MIC (Staphylococcus aureus [7]) [mg/L] | MIC (Klebsiella pneumoniae [8]) [mg/L] | MIC (Escherichia coli) [mg/L] | MIC (Staphylococcus aureus [9]) [mg/L] | MIC (Klebsiella pneumoniae [10]) [mg/L] | MIC (Klebsiella pneumoniae [11]) [mg/L] | MIC (Klebsiella pneumoniae [12]) [mg/L] | MIC (Enterobacteriaceae [13]) [mg/L] | MIC (Enterobacteriaceae [14]) [mg/L] | MIC (Staphylococcus aureus [15]) [mg/L] | MIC (Salmonella enterica) [mg/L] | MIC (Enterococcus faecalis) [mg/L] | MIC (Enterobacteriaceae [16]) [mg/L] | solubility [30] | further results |
| --- | --- | --- | --- | --- | --- | --- | --- | --- | --- | --- | --- | --- | --- | --- | --- | --- | --- | --- | --- | --- | --- |
| CCCCCCCCCCCN(C[C@H]1CN(c2ccc(N3CCOCC3)c(F)c2)C(=O)O1)C(=O)[C@@H](N)CCCN=C(N)N.Cl.Cl.Cl | 8 | 16 | 8 | 4 | 4 | 16 | 4 | 16 | 8 | 4 | 16 | 32 | 16 | 64 | 16 | 8 | 8 | 8 | > 64 | Soluble | MIC (Staphylococcus aureus [17]): 4 mg/L; MIC (Enterobacteriaceae [18]): 16 mg/L; MIC (Enterobacteriaceae [19]): 16 mg/L; MIC (Klebsiella pneumoniae [20]): 16 mg/L; MIC (Klebsiella pneumoniae [21]): 8 mg/L; MIC (Staphylococcus aureus [22]): 4 mg/L; MIC (Klebsiella pneumoniae [23]): 8 mg/L; MIC (Enterobacteriaceae [24]): > 64 mg/L; MIC (Staphylococcus aureus [25]): 4 mg/L; MIC (Staphylococcus aureus [26]): 4 mg/L; MIC (Enterobacteriaceae [27]): 16 mg/L; MIC (Staphylococcus aureus [28]): 8 mg/L; MIC (Staphylococcus aureus [29]): 2 mg/L; MIC (Enterobacteriaceae [31]): 8 mg/L; MIC (Enterobacteriaceae [32]): 16 mg/L |
| CCCC[N+](C)(C)CC(=O)NC[C@H]1CN(c2ccc(N3CCOCC3)c(F)c2)C(=O)O1.[Cl-] |  |  |  |  |  |  | > 128 |  | > 128 |  |  |  |  |  |  |  | > 128 | > 128 |  | Soluble |  |
| CCCCCCCCCCCC[N+](C)(C)CC(=O)NC[C@H]1CN(c2ccc(N3CCOCC3)c(F)c2)C(=O)O1.[Cl-] | 64 | 64 | 64 | 16 | 8 | 16 | 8 | 32 | 16 | 4 | 32 | 64 | 32 | 64 | 16 | 8 | 16 | 4 | > 64 | Soluble | MIC (Staphylococcus aureus [17]): 4 mg/L; MIC (Enterobacteriaceae [18]): 16 mg/L; MIC (Enterobacteriaceae [19]): 64 mg/L; MIC (Klebsiella pneumoniae [20]): 64 mg/L; MIC (Klebsiella pneumoniae [21]): 32 mg/L; MIC (Staphylococcus aureus [22]): 8 mg/L; MIC (Klebsiella pneumoniae [23]): 64 mg/L; MIC (Enterobacteriaceae [24]): > 64 mg/L; MIC (Staphylococcus aureus [25]): 8 mg/L; MIC (Staphylococcus aureus [26]): 2 mg/L; MIC (Enterobacteriaceae [27]): 32 mg/L; MIC (Staphylococcus aureus [28]): 4 mg/L; MIC (Staphylococcus aureus [29]): 4 mg/L; MIC (Enterobacteriaceae [31]): 32 mg/L; MIC (Enterobacteriaceae [32]): 32 mg/L |
| CCCCCCCN(C[C@H]1CN(c2ccc(N3CCOCC3)c(F)c2)C(=O)O1)C(=O)[C@@H](N)CCCN=C(N)N.Cl.Cl.Cl |  |  |  |  |  |  | 64 |  | 128 |  |  |  |  |  |  |  | > 128 | 128 |  | Soluble |  |
